Measurements reported in ChEMBL document CHEMBL1137637, “Quinuclidine derivatives as potential antiparasitics” (Antimicrob Agents Chemother, 2007).
≈ marks a conversion by molar mass, not a printed value.

Columns and labels:
Leishmania amazonensis [1] = assay: Inhibition of sterol biosynthesis in Leishmania mexicana amazonensis promastigotes assessed as reduction in endogenous 5-dehydro episterol level at 0.1 uM after 96 hrs by gas-liquid chromatography; assay type: functional; set-up: scale not given: the % may be the effect or the level left
Outline: (§1)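 L. mexicana promastigotes exposed to compound for 96 h. Total lipids extracted and neutral sterols separated from polar lipids by silicic acid column chromatography. Sterols analysed by TLC and by quantitative capillary gas-liquid chromatography with mass spectrometry. Composition expressed as mass % of free sterols, compared with untreated control.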

[2] = target: T1, Farnesyltransferase, putative (Leishmania major, UniProt Q4Q5W4); assay: Inhibition of Leishmania major recombinant squalene synthase expressed in Escherichia coli by liquid scintillation counter
T1 sequence (Q4Q5W4 whole entry): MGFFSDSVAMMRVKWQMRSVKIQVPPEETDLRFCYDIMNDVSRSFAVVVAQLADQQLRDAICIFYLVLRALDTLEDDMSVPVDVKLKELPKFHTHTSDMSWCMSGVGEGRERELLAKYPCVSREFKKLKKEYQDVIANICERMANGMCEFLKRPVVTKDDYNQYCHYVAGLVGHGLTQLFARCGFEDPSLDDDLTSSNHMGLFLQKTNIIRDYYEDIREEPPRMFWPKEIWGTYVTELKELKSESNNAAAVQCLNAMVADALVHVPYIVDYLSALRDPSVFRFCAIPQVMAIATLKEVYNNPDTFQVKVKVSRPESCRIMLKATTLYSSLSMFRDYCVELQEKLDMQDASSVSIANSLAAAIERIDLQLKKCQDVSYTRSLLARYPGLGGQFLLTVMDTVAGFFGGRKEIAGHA
Outline: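 Soluble E. coli extract expressing L. major SQS truncated by 16 N-terminal and 40 C-terminal residues. Buffer: 50 mM phosphate pH 7.4, 20 mM MgCl2, 5 mM CHAPS, 1% Tween 80, 10 mM DTT, BSA, 0.25 mM NADPH, and a glucose-6-phosphate/G6PDH regenerating system. Substrate 0.5 μM radiolabelled farnesyl pyrophosphate. Squalene band counted by scintillation. IC50 from hyperbolic plot of five concentrations in duplicate, usually run twice.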

Leishmania donovani = assay: Antileishmanial activity against Leishmania donovani MHOM/ET/67/L82 axenic amastigotes after 72 hrs by resazurin assay; assay type: functional, organism-based; settings: MHOM/ET/67/L82, 72 h
Outline: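 L. donovani MHOM/ET/67/L82 amastigotes grown axenically at 37°C in synthetic minimal medium at pH 5.4 with 10% heat-inactivated FBS under 5% CO2. 1 × 10⁵ amastigotes per well with seven threefold dilutions, 30 to 0.041 μg/ml. After 72 h, resazurin added for 2–4 h more. Fluorescence read at ex 536/em 588 nm. IC50 taken from sigmoidal curve. Run in duplicate, with an independent repeat for actives.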

Leishmania amazonensis [3] = assay: Inhibition of sterol biosynthesis in Leishmania mexicana amazonensis promastigotes assessed as reduction in exogenous cholesterol level at 0.3 uM after 96 hrs by gas-liquid chromatography; assay type: functional; set-up: scale not given: the % may be the effect or the level left
Outline: (§2)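 Promastigotes grown in liver infusion-tryptose medium with lactalbumin and 10% fetal calf serum at 26°C, static; drug added at 0.5 × 10⁷ to 1 × 10⁷ cells/ml and cells exposed for 96 h. Total lipids extracted; neutral lipids separated from polar lipids by silicic acid column chromatography; free sterols quantified by capillary gas-liquid chromatography and mass spectrometry as mass % of total sterols.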

Leishmania amazonensis [4] = assay: Antileishmanial activity against Leishmania mexicana amazonensis promastigotes by trypan blue exclusion method; assay type: functional, organism-based
Outline: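 L. mexicana amazonensis promastigotes cultured in liver infusion-tryptose medium with lactalbumin and 10% FCS at 26°C, unagitated. Cultures started at 2 × 10⁶ cells/ml and drug added at 0.5–1 × 10⁷ cells/ml. Density counted by electronic particle counter and hemocytometer. Viability by trypan blue exclusion. Triplicate growth experiments.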

Plasmodium falciparum = assay: Antiplasmodial activity after 48 hrs against chloroquine and pyrimethamine-resistant Plasmodium falciparum K1 in human erythrocytes by [3H]hypoxanthine uptake; assay type: functional, organism-based
Outline: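 P. falciparum K1 in human red cells in RPMI 1640 with 5% Albumax, exposed to serial drug dilutions. Incubated 48 h at 37°C under reduced oxygen, then 0.5 μCi [³H]hypoxanthine per well for 24 h more. Cells harvested onto glass-fibre filters and counted by scintillation. Result expressed as % of untreated control, with IC50 from sigmoidal curve. Duplicate, plus an independent repeat for actives.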

Leishmania amazonensis [5] = assay: Inhibition of sterol biosynthesis in Leishmania mexicana amazonensis promastigotes assessed as reduction in endogenous 5-dehydro episterol level at 0.3 uM after 96 hrs by gas-liquid chromatography; assay type: functional; set-up: scale not given: the % may be the effect or the level left; outline: as §2
Leishmania amazonensis [6] = assay: Inhibition of sterol biosynthesis in Leishmania mexicana amazonensis promastigotes assessed as reduction in exogenous cholesterol level at 0.1 uM after 96 hrs by gas-liquid chromatography; assay type: functional; set-up: scale not given: the % may be the effect or the level left; outline: as §1
Leishmania amazonensis [7] = assay: Inhibition of sterol biosynthesis in Leishmania mexicana amazonensis promastigotes assessed as reduction in endogenous episterol level at 0.1 uM after 96 hrs by gas-liquid chromatography; assay type: functional; set-up: scale not given: the % may be the effect or the level left; outline: as §1
Leishmania amazonensis [8] = assay: Inhibition of sterol biosynthesis in Leishmania mexicana amazonensis promastigotes assessed as reduction in endogenous episterol level at 0.3 uM after 96 hrs by gas-liquid chromatography; assay type: functional; set-up: scale not given: the % may be the effect or the level left; outline: as §2
L6 = assay: Cytotoxicity against rat L6 cells after 72 hrs by resazurin assay; assay type: cell-based; settings: L6, 72 h
Outline: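 L-6 cells seeded at 4 × 10⁴ cells/ml in RPMI 1640 with 10% FBS and 2 mM L-glutamine. After 24 h, medium replaced with serial drug dilution and incubated for 72 h at 37°C in 5% CO2. Resazurin added for 2–4 h, fluorescence read at ex 536/em 588 nm. IC50 from sigmoidal curve. Duplicate, with an independent repeat for actives.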

Trypanosoma cruzi = assay: Antitrypanosomal activity against trypomastigotes of Trypanosoma cruzi Tulahuen C2C4 containing lacZ gene in rat L6 cells after 4 days by chlorophenol red-beta-D-galactopyranoside/Nonidet assay; assay type: functional, organism-based; settings: Tulahuen C2C4, L6, 96 h
Outline: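 L-6 rat myoblasts seeded at 2,000 cells/well in RPMI 1640 with 10% FBS and 2 mM L-glutamine. After 24 h, 5,000 T. cruzi Tulahuen C2C4 lacZ trypomastigotes added with serial drug dilution. Incubated at 37°C in 5% CO2 for 4 days. CPRG/Nonidet substrate added and colour read at 540 nm after 2–4 h. IC50 from sigmoidal curve. Duplicate determinations.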

[9] = test system: Trypanosoma brucei rhodesiense; assay: Trypanocidal activity against Trypanosoma brucei rhodesiense STIB 900 bloodstream form after 72 hrs by resazurin assay; assay type: functional, organism-based; settings: STIB 900, 72 h
Outline: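 T. b. rhodesiense STIB 900 bloodstream forms in MEM with 2-mercaptoethanol and 15% heat-inactivated horse serum, with serial drug dilutions. Incubated 72 h at 37°C in 5% CO2. Resazurin added for 2–4 h more, fluorescence read at ex 536/em 588 nm. IC50 from sigmoidal curve. Duplicate, with an independent repeat for actives.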

Squalene synthase = target: T2, Squalene synthase (Homo sapiens, UniProt P37268); assay: Inhibition of human recombinant squalene synthase expressed in Escherichia coli BL21(DE3 pLysS) by liquid scintillation counter
T2 sequence (P37268 whole entry): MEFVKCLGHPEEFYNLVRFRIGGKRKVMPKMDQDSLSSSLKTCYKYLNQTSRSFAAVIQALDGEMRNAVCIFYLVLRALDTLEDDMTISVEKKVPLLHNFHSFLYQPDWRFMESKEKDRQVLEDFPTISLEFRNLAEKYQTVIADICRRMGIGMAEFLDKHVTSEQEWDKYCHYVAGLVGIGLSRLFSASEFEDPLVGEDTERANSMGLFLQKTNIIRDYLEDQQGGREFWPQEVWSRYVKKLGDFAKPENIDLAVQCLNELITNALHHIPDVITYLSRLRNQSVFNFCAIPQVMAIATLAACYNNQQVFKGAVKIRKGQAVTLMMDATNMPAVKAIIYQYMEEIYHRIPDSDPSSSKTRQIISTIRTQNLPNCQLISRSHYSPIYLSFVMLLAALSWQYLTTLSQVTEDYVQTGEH
Outline: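 Human SQS in extracts of E. coli BL21(DE3 pLysS) carrying pHSS16, assayed under the same conditions as the L. major enzyme. Buffer: phosphate pH 7.4, MgCl2, CHAPS, Tween 80, DTT, BSA, and NADPH with a regenerating system. Substrate 0.5 μM radiolabelled farnesyl pyrophosphate. Squalene band radioactivity counted by scintillation.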

Leishmania amazonensis [10] = assay: Inhibition of sterol biosynthesis in Leishmania mexicana amazonensis promastigotes assessed as reduction in endogenous cholesta-7,24-dien-3beta-ol level at 3 uM after 96 hrs by gas-liquid chromatography; assay type: functional; set-up: scale not given: the % may be the effect or the level left; outline: as §1
Leishmania amazonensis [11] = assay: Inhibition of sterol biosynthesis in Leishmania mexicana amazonensis promastigotes assessed as reduction in exogenous cholesterol level at 3 uM after 96 hrs by gas-liquid chromatography; assay type: functional; set-up: scale not given: the % may be the effect or the level left; outline: as §1
Leishmania amazonensis [12] = assay: Inhibition of sterol biosynthesis in Leishmania mexicana amazonensis promastigotes assessed as reduction in exogenous cholesterol level at 10 uM after 96 hrs by gas-liquid chromatography; assay type: functional; set-up: scale not given: the % may be the effect or the level left; outline: as §1
Leishmania amazonensis [13] = assay: Inhibition of sterol biosynthesis in Leishmania mexicana amazonensis promastigotes assessed as reduction in endogenous episterol level at 3 uM after 96 hrs by gas-liquid chromatography; assay type: functional; set-up: scale not given: the % may be the effect or the level left; outline: as §1
Leishmania amazonensis [14] = assay: Inhibition of sterol biosynthesis in Leishmania mexicana amazonensis promastigotes assessed as reduction in endogenous 5-dehydro episterol level at 3 uM after 96 hrs by gas-liquid chromatography; assay type: functional; set-up: scale not given: the % may be the effect or the level left; outline: as §1
Leishmania amazonensis [15] = assay: Inhibition of sterol biosynthesis in Leishmania mexicana amazonensis promastigotes assessed as reduction in endogenous 5-dehydro episterol level at 10 uM after 96 hrs by gas-liquid chromatography; assay type: functional; set-up: scale not given: the % may be the effect or the level left; outline: as §1
Leishmania amazonensis [16] = assay: Inhibition of sterol biosynthesis in Leishmania mexicana amazonensis promastigotes assessed as reduction in endogenous episterol level at 10 uM after 96 hrs by gas-liquid chromatography; assay type: functional; set-up: scale not given: the % may be the effect or the level left; outline: as §1
Leishmania amazonensis [17] = assay: Inhibition of sterol biosynthesis in Leishmania mexicana amazonensis promastigotes assessed as reduction in endogenous cholesta-5,7,24-trien-3beta-ol level at 3 uM after 96 hrs by gas-liquid chromatography; assay type: functional; set-up: scale not given: the % may be the effect or the level left; outline: as §1

| Structure (SMILES) | IC50 [2] [µM] | IC50 (Leishmania donovani) [µM] | MIC (Leishmania amazonensis [4]) [µM] | IC50 (Plasmodium falciparum) [µM] | IC50 (L6) [µM] | IC50 (Trypanosoma cruzi) [µM] | IC50 [9] [µM] | IC50 (Squalene synthase) [µM] | Activity (Leishmania amazonensis [11]) [%] | Activity (Leishmania amazonensis [12]) [%] | Activity (Leishmania amazonensis [13]) [%] | Activity (Leishmania amazonensis [14]) [%] | other results |
| --- | --- | --- | --- | --- | --- | --- | --- | --- | --- | --- | --- | --- | --- |
| C1=C(c2ccc(OCc3ccccc3)cc2)C2CCN1CC2 | 0.1 | 1.1 | 0.3 (≈ 0.0874 µg/mL) | 4.8 | 47.2 | 3.1 | 1.1 | 0.25 |  |  |  |  | Activity (Leishmania amazonensis [1]): 53%; Activity (Leishmania amazonensis [3]): 52.9%; Activity (Leishmania amazonensis [5]): 24.2%; Activity (Leishmania amazonensis [6]): 31.6%; Activity (Leishmania amazonensis [7]): 15.4%; Activity (Leishmania amazonensis [8]): 22.9% |
| OC[C@@H]1CC2CCN1C[C@@H]2C#Cc1ccc(OCc2ccccc2)cc1 (stereo partly specified) | > 1 | 7.4 | 10 (≈ 3.47 µg/mL) | 0.6 | 16.1 | 3.4 | 1.2 |  | 61.4 | >99 | 22.7 |  | Activity (Leishmania amazonensis [10]): 15.9% |
| CCOC(=O)Cc1ccc(C#CC2(O)CN3CCC2CC3)cc1 (stereo unspecified) | 0.97 | 17.3 | 10 (≈ 3.13 µg/mL) | 10 | > 287 | 25.6 | 258 | 0.66 | 28.4 | 62.3 | 23 | 48.6 | Activity (Leishmania amazonensis [15]): 18.9%; Activity (Leishmania amazonensis [16]): 18.8% |
| OC[C@H]1CC2CCN1C[C@@H]2C#Cc1ccc(OCc2ccccc2)cc1 (stereo partly specified) | > 1 | 8 | 10 (≈ 3.47 µg/mL) | 1.1 | 16.6 | 3.1 | 1.2 |  | 21.2 | >99 | 14.2 | 63.2 | Activity (Leishmania amazonensis [17]): 10.7% |
